According to ChEMBL document CHEMBL5678808, “Human target validation of phosphoinositide 3-kinase (PI3K)β: effects on platelets and insulin sensitivity, using AZD6482 a novel PI3Kβ inhibitor” (J Thromb Haemost, 2012):

How the values were obtained:
[1] = Toxicity in Sprague-Dawley rat assessed as change in blood pressure at 30000 ug/kg, iv for 2 mins followed by 1500 ug/kg/min, iv for 28 mins; type: organism-based; conditions: in vivo, 30 mg/kg, 0.5 h, time 30 min
Canis familiaris = experiment: Antithrombotic activity in iv dosed Beagle dog assessed as restoration of blood flow administered via bolus infusion for 29 mins; type: functional, organism-based; conditions: Canis lupus familiaris
In short: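 Modified Folts' model of thrombosis in a damaged, stenosed femoral artery of anesthetized dogs. Animals first received saline vehicle. Consecutive i.v. doses then followed, each given over a 30-min period as a bolus (0.03–1.3 μg kg−1) plus an infusion (0.005–0.24 μg kg min−1). Read-outs were cyclic flow reductions, expressed as % restoration of blood flow, plus bleeding time, blood loss and plasma drug exposure. Mean ± SEM, n = 6.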

[2] = target: MAP kinase-activated protein kinase 5 (Homo sapiens) (UniProt Q8IW41); experiment: Inhibition of human MAPKAPK5 at 10 uM relative to control
[3] = target: Serine/threonine-protein kinase Chk1 (Homo sapiens, UniProt O14757); experiment: Inhibition of human CHK1
Rattus norvegicus [4] = experiment: Insulin sensitizing activity in Sprague-Dawley rat hyperinsulinemic-euglycemic glucose clamp model assessed as basal glucose level during infusion of human insulin at 1000 ug/kg/min, iv for 2 mins followed by 50 ug/kg/min, iv for 28 mins by colorimetry (reference value: 8.1 +/- 0.7 mM); type: functional; conditions: time 30 min, 0.5 h
In short: (§1)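 Anesthetized rats; hyperinsulinemic–euglycemic clamp with human insulin infused. A baseline clamp (Clamp1) was followed by a second clamp (Clamp2) with vehicle or drug i.v. The drug was given as a low dose (1000 μg kg−1 + 50 μg kg min−1) or a high dose (6000 μg kg−1 + 300 μg kg min−1). Steady-state glucose infusion rate for euglycemia was recorded, with plasma glucose, human insulin and total insulin; mean ± SEM, n = 4–5/group.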

[5] = Toxicity in Sprague-Dawley rat hyperinsulinemic-euglycemic glucose clamp model assessed as increase in blood pressure at 6000 ug/kg/min, iv for 2 mins followed by 300 ug/kg/min, iv for 28 mins; type: organism-based; conditions: in vivo, 0.5 h, time 30 min
In short: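 Anesthetized rats underwent two consecutive hyperinsulinemic–euglycemic clamps with human insulin infusion: a baseline Clamp1, then Clamp2 with vehicle or AZD6482 i.v. (n = 4–5/group). Blood pressure and heart rate were followed during control periods and after drug administration. Steady-state glucose infusion rate maintained euglycemia.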

Rattus norvegicus [6] = experiment: Insulin sensitizing activity in Sprague-Dawley rat hyperinsulinemic-euglycemic glucose clamp model assessed as total insulin level during infusion of human insulin at 6000 ug/kg/min, iv for 2 mins followed by 300 ug/kg/min, iv for 28 mins measured during clamp 1 (reference value: 2.2 +/- 0.1 nM); type: functional; conditions: time 30 min, 0.5 h; in short: as §1
[7] = target: Insulin-like growth factor 1 receptor (Homo sapiens, UniProt P08069); experiment: Inhibition of human IGF1R
[8] = target: Serine/threonine-protein kinase Nek2 (Homo sapiens) (UniProt P51955); experiment: Inhibition of human NEK2a at 10 uM relative to control
[9] = target: Homeodomain-interacting protein kinase 3 (Homo sapiens) (UniProt Q9H422); experiment: Inhibition of human HIPK3 at 10 uM relative to control
Rattus norvegicus [10] = experiment: Insulin sensitizing activity in Sprague-Dawley rat hyperinsulinemic-euglycemic glucose clamp model assessed as human insulin level during infusion of human insulin at 1000 ug/kg/min, iv for 2 mins followed by 50 ug/kg/min, iv for 28 mins measured during clamp 1 (reference value: 1.7 +/- 0.1 nM); type: functional; conditions: time 30 min, 0.5 h; in short: as §1
[11] = target: Serine/threonine-protein kinase pim-1 (Homo sapiens) (UniProt P11309); experiment: Inhibition of human PIM1 at 10 uM relative to control
[12] = target: Serine/threonine-protein kinase PAK 1 (Homo sapiens, UniProt Q13153); experiment: Inhibition of human PAK1
[13] = Inhibition of PI3Kbeta in Beagle dog whole blood assessed as reduction in ADP-induced platelet aggregation at 1 uM preincubated for 5 mins followed by ADP addition and measured for 6 mins by impedance aggregometry relative to control; conditions: Canis lupus familiaris, 11 min, condition thrombotic disease
[14] = target: Mitogen-activated protein kinase 14 (Homo sapiens, UniProt Q16539); experiment: Inhibition of human p38a
[15] = target: Mitogen-activated protein kinase 10 (Homo sapiens) (UniProt P53779); experiment: Inhibition of human JNK3 at 10 uM relative to control
[16] = Toxicity in Sprague-Dawley rat assessed as change in heart rate at 6000 ug/kg, iv for 2 mins followed by 300 ug/kg/min, iv for 28 mins; type: organism-based; conditions: in vivo, 6 mg/kg, 0.5 h, time 30 min
In short: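 Overnight-fasted anesthetized rats got three consecutive escalating i.v. doses over 30 min each (n = 4/group). Heart rate and blood pressure were followed alongside end-of-interval blood samples for plasma drug exposure, glucose and insulin (relative HOMA index experiments).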

[17] = target: Homeodomain-interacting protein kinase 2 (Homo sapiens) (UniProt Q9H2X6); experiment: Inhibition of human HIPK2 at 10 uM relative to control
[18] = target: Epidermal growth factor receptor (Homo sapiens, UniProt P00533); experiment: Inhibition of human EGFR
[19] = Inhibition of PI3Kbeta in Beagle dog whole blood assessed as reduction in ADP-induced platelet aggregation preincubated for 5 mins followed by ADP addition and measured for 6 mins by impedance aggregometry; type: tissue-based; conditions: Canis lupus familiaris
In short: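 Ex vivo whole blood impedance aggregometry (Multiplate) with ADP as agonist, using blood drawn from anesthetized dogs in the Folts' model. Dogs were given i.v. bolus plus infusion doses over consecutive 30-min periods. Inhibition was related to measured plasma drug concentration to derive EC50. Mean ± SEM, n = 6.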

Focal adhesion kinase 1 = Focal adhesion kinase 1 (Homo sapiens, UniProt Q05397); experiment: Inhibition of human FAK
Rattus norvegicus [20] = experiment: Insulin sensitizing activity in Sprague-Dawley rat hyperinsulinemic-euglycemic glucose clamp model assessed as basal total insulin level during infusion of human insulin at 1000 ug/kg/min, iv for 2 mins followed by 50 ug/kg/min, iv for 28 mins (reference value: 0.3 +/- 0.1 nM); type: functional; conditions: time 30 min, 0.5 h; in short: as §1
Rattus norvegicus [21] = experiment: (§2) Insulin sensitizing activity in Sprague-Dawley rat hyperinsulinemic-euglycemic glucose clamp model assessed as glucose infusion rate required to maintain euglycemia during infusion of human insulin at 1000 ug/kg/min, iv for 2 mins followed by 50 ug/kg/min, iv for 28 mins measured during clamp 2 (reference value: 138 +/- 4 umol/min/kg); type: functional; conditions: time 30 min, 0.5 h; in short: as §1
[22] = target: Myosin light chain kinase, smooth muscle (Homo sapiens) (UniProt Q15746); experiment: Inhibition of human smMLCK at 10 uM relative to control
[23] = target: Cyclin-dependent kinase 2/cyclin E1 (Homo sapiens, UniProt P24941); experiment: Inhibition of human CDK2/Cyclin E; type: protein-complex assay
Rattus norvegicus [24] = experiment: as §2, with “at 6000” for “at 1000”, “by 300” for “by 50”, “clamp 1” for “clamp 2”, “value: 124” for “value: 138”; type: functional; conditions: time 30 min, 0.5 h; in short: as §1
[25] = Protein binding in rat plasma assessed as unbound fraction; type: ADME, cell-free
[26] = target: Serine/threonine-protein kinase PAK 5 (Homo sapiens) (UniProt Q9P286); experiment: Inhibition of human PAK5 at 10 uM relative to control
[27] = target: Calcium/calmodulin-dependent protein kinase kinase 2 (Homo sapiens) (UniProt Q96RR4); experiment: Inhibition of human CAMKKbeta at 10 uM relative to control

Sequence of Serine/threonine-protein kinase PAK 5 (Homo sapiens) (Q9P286 whole entry, looked up): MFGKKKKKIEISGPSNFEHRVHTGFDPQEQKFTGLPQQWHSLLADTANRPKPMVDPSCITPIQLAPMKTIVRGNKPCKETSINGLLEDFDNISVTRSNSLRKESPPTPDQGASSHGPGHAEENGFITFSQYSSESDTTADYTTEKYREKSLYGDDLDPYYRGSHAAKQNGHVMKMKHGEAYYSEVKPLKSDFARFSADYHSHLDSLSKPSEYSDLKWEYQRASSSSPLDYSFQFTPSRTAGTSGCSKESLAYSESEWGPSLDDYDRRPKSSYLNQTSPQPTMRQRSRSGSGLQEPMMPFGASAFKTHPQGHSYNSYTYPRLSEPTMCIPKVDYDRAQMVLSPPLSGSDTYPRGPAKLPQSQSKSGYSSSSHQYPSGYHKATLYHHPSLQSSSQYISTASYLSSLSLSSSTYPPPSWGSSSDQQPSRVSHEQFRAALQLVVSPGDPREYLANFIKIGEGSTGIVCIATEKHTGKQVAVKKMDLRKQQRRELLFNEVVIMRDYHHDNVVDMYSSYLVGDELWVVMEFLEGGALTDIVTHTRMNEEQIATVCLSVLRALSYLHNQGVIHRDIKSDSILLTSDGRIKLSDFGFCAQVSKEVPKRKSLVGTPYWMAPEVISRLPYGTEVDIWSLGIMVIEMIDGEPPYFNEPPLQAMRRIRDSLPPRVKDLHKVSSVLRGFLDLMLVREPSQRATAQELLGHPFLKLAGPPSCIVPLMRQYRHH
Sequence of Mitogen-activated protein kinase 14 (Q16539 whole entry): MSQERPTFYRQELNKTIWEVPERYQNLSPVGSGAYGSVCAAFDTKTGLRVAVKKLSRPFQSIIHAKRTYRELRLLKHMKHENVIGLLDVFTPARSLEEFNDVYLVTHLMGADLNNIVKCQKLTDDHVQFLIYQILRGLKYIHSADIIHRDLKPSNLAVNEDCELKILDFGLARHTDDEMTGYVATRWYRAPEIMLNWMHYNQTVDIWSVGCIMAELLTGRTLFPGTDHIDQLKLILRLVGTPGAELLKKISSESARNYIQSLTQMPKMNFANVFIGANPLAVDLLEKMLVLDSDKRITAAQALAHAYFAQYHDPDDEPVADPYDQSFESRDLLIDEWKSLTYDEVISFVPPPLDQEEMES
Sequence of Focal adhesion kinase 1 (Q05397 whole entry, the tested form may be a part): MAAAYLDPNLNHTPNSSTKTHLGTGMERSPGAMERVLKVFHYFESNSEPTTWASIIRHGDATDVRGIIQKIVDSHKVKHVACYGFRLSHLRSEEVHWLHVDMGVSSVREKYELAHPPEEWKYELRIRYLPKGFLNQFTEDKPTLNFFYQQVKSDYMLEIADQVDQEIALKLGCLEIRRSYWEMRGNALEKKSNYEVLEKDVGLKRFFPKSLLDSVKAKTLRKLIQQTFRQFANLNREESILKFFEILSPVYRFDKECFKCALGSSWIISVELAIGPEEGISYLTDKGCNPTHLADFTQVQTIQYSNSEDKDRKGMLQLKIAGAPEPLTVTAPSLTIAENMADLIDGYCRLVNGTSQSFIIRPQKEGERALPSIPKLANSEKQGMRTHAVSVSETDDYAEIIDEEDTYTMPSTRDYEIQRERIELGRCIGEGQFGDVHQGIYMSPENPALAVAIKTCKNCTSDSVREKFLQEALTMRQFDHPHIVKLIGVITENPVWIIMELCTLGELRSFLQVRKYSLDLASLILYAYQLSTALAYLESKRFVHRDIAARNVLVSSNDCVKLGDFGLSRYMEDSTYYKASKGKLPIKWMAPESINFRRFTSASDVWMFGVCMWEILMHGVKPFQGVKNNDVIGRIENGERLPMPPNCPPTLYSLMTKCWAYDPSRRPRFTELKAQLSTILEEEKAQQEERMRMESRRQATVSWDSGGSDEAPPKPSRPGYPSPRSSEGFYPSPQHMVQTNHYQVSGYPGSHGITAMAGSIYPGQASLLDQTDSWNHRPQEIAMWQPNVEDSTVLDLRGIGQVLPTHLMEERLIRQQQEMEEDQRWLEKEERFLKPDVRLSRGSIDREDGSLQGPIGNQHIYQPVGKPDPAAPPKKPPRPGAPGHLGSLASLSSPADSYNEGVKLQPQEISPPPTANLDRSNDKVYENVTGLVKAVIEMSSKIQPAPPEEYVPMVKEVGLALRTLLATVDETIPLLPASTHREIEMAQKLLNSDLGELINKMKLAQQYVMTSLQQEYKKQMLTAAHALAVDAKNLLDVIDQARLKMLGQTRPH
Sequence of Homeodomain-interacting protein kinase 2 (Homo sapiens) (Q9H2X6 whole entry, looked up): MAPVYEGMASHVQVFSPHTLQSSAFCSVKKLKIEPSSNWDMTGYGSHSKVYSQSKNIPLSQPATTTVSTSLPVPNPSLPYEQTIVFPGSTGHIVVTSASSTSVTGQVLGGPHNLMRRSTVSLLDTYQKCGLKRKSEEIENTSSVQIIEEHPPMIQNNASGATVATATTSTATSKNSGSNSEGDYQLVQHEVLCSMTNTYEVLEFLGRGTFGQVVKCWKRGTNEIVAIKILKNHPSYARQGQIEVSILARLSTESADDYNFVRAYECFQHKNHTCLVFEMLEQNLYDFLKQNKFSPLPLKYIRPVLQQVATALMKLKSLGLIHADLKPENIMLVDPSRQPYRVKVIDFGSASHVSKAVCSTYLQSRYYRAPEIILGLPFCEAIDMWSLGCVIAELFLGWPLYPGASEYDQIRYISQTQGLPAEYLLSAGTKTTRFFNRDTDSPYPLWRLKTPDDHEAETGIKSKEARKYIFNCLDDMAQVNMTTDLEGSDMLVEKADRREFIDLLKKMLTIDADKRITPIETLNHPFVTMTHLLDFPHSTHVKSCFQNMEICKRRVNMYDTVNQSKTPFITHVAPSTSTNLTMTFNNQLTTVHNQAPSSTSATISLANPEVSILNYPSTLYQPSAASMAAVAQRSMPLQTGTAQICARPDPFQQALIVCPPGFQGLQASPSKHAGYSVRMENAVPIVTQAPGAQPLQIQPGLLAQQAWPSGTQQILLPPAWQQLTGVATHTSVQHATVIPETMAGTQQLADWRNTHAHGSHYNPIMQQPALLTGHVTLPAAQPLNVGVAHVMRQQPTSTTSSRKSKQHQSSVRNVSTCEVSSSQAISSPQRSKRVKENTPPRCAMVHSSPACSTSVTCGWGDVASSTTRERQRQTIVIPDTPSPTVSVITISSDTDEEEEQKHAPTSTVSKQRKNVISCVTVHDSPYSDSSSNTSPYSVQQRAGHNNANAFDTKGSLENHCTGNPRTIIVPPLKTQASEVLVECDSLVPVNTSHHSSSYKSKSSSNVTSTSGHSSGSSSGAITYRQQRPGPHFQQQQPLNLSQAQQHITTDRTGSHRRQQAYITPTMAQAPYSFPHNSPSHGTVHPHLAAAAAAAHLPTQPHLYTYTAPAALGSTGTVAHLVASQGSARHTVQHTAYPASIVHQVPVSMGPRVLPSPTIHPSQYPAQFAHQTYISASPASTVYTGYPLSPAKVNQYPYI
Sequence of Epidermal growth factor receptor (P00533 whole entry): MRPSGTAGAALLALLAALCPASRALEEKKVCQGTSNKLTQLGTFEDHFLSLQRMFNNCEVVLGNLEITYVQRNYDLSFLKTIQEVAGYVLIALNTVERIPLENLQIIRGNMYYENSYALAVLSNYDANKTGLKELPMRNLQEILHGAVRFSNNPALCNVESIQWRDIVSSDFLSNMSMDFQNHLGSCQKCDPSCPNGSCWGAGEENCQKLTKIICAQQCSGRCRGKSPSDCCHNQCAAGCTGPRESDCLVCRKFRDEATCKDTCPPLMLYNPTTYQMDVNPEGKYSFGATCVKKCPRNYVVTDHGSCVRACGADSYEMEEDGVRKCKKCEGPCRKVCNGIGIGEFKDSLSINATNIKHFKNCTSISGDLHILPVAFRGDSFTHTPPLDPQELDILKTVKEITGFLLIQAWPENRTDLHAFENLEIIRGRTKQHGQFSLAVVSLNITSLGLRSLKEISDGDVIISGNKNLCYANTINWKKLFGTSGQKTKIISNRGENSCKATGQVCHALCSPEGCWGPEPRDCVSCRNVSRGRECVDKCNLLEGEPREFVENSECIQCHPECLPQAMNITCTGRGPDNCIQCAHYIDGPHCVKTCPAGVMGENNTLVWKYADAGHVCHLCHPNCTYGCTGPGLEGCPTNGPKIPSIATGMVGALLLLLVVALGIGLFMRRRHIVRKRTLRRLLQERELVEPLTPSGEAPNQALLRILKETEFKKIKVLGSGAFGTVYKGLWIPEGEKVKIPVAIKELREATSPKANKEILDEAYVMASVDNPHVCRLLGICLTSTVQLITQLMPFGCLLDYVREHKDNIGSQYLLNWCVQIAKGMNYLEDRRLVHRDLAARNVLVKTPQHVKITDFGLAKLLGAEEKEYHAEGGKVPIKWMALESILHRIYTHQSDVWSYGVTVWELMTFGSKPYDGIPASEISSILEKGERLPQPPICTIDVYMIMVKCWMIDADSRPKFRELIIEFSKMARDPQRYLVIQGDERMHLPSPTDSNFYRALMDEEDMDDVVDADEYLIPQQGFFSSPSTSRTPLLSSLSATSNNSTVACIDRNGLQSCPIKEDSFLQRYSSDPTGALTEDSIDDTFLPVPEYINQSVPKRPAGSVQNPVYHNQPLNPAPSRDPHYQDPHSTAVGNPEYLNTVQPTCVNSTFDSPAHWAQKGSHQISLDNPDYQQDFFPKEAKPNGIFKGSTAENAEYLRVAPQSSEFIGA
Sequence of MAP kinase-activated protein kinase 5 (Homo sapiens) (Q8IW41 whole entry): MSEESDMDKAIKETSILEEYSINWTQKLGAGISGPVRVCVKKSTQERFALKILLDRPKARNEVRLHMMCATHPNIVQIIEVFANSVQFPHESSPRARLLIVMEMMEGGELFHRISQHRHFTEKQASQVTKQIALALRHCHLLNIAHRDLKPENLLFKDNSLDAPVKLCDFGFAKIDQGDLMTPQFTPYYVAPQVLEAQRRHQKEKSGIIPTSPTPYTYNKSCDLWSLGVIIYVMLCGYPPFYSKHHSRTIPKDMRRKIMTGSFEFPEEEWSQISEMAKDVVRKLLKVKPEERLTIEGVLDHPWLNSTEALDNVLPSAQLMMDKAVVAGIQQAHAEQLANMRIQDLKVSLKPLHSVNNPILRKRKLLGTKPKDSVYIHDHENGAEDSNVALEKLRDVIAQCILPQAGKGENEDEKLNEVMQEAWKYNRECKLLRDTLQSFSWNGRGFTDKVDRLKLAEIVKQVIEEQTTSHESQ

- EC50 (Canis familiaris): 0.35 µM
- inhibition [2]: 9.9%
- IC50 [3]: > 1000 µM
- IC50 [7]: > 258 µM
- inhibition [8]: 1.3%
- inhibition [9]: 7.2%
- inhibition [11]: 24%
- IC50 [12]: > 336 µM
- IC50 [14]: > 671 µM
- inhibition [15]: 4.4%
- inhibition [17]: 1%
- IC50 [18]: > 298 µM
- EC50 [19]: 0.13 µM
- IC50 (Focal adhesion kinase 1): > 1000 µM
- inhibition [22]: 2.6%
- IC50 [23]: > 1000 µM
- fraction unbound [25]: 0.11
- inhibition [26]: 21%
- inhibition [27]: 14%
Structure (SMILES): Cc1cc([C@@H](C)Nc2ccccc2C(=O)O)c2nc(N3CCOCC3)cc(=O)n2c1 [AZD-6482]
- Activity [1]: Non-Toxic
- Activity (Rattus norvegicus [4]): 7.6 mM
- Activity [5]: 15 mmHg
- Activity (Rattus norvegicus [6]): 2.3 nM
- Activity (Rattus norvegicus [10]): 1.8 nM
- inhibition at 1 µM [13]: > 80%
- Activity [16]: Non-Toxic
- Activity (Rattus norvegicus [20]): 0.3 nM
- Activity (Rattus norvegicus [21]): 107 µmol/min/kg
- Activity (Rattus norvegicus [24]): 106 µmol/min/kg
